Here are results for three compounds from ChEMBL document CHEMBL1127457, “Nonpeptide renin inhibitors with good intraduodenal bioavailability and efficacy in dog” (J Med Chem, 1994).

A short description of data set [1]: Average area under curve for compound at 1 mg/kg dose intravenous administration to Ferret. Particulars: in vivo.
Data set [2] can be described thus: Average area under curve for the compound at 10 mg/kg dose after intraduodenal administration to rat. Particulars: in vivo.
A short description of data set [3]: Average area under curve for the compound at 1 mg/kg dose after intravenous administration to rat. Particulars: in vivo.
Data set [4] is described as follows: Average area under curve at 10 mg/kg dose after intraduodenal administration to Ferret. Particulars: in vivo.
A short description of data set [5]: Average area under curve at 10 mg/kg intraduodenal administration to salt depleted dog. Particulars: in vivo.
Data set [6] is described as follows: Average area under curve at 1 mg/kg intravenous administration to salt depleted dog. Particulars: in vivo.
A short description of data set [7]: C(compound) was tested for percent […] bioavailability in rat. The class given is ADME, organism-based. Particulars: in vivo, po. The method, boiled down:
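Intraduodenal rather than oral dosing: 10 mg/kg id, plus a 1 mg/kg iv bolus. Plasma drug levels were measured by renin-inhibition bioassay, which counts active metabolites as parent. Level–time data were fitted to a biexponential decay model to give AUC. Bioavailability is the dose-corrected AUCid/AUCiv for each experiment, given as mean ± SD of the mean; n=3 unless noted.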

Data set [8] in a line: Oral bioavailability in dog (salt depleted). Particulars: in vivo.
Data set [9] has as its system Canis familiaris. In words: Mean arterial pressure response following 10 mg/kg intraduodenal administration to salt depleted dog. Particulars: in vivo, other.
Data set [10] relates to Canis familiaris. In words: Mean arterial pressure response following 1 mg/kg intravenous administration to salt depleted dog. Particulars: in vivo.
Data set [11] in a line: Oral bioavailability in ferret. Particulars: in vivo.
Data set [12] can be described thus: Average peak plasma concentration of compound after 10 mg/kg intraduodenal administration to Ferret. Particulars: plasma.
Data set [13] can be described thus: Average peak plasma concentration of compound after 10 mg/kg intraduodenal administration to rat. As to conditions: plasma.
Data set [14] can be described thus: Average peak plasma concentration of compound after 1 mg/kg intravenous administration in salt depleted dog. Particulars: plasma.
Data set [15] can be described thus: Average peak plasma concentration of compound after 1 mg/kg intravenous administration to Ferret. As to conditions: plasma.
The nature of data set [16]: Average peak plasma concentration of compound after 1 mg/kg intravenous administration to rat. Particulars: plasma.
The nature of data set [17]: Partition coefficient (logD6.5). As to conditions: octanol/water, pH 6.5.
The nature of data set [18]: Partition coefficient (logD7.4). Particulars: octanol/water, pH 7.4.
Data set [19] in a line: Average peak plasma concentration of compound at 10 mg/kg intraduodenal administration in salt depleted dog. Particulars: plasma.
Data set [20] concerns the target T1, Renin (Rattus norvegicus, UniProt P08424).
T1 sequence (P08424 whole entry): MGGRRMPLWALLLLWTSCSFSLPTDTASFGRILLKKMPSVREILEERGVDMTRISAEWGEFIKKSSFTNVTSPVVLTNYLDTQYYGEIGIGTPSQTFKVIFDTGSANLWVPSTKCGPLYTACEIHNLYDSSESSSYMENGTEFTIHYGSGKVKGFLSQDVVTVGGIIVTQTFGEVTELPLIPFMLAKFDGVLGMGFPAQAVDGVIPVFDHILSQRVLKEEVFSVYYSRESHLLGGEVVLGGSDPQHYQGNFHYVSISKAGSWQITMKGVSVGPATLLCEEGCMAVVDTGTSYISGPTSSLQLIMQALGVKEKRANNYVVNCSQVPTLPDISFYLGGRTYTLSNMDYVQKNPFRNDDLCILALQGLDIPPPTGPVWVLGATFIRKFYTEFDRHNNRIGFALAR
In words: (§1) Tested in vitro for its ability to inhibit the rat plasma renin. The class given is cell-free. In outline: (§2)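 IC50 against renin in plasma from the named species (dog, ferret, human, rat); single determination in most cases.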

For data set [21], the target named is T2, Renin (Homo sapiens, UniProt P00797).
T2 sequence (P00797 whole entry): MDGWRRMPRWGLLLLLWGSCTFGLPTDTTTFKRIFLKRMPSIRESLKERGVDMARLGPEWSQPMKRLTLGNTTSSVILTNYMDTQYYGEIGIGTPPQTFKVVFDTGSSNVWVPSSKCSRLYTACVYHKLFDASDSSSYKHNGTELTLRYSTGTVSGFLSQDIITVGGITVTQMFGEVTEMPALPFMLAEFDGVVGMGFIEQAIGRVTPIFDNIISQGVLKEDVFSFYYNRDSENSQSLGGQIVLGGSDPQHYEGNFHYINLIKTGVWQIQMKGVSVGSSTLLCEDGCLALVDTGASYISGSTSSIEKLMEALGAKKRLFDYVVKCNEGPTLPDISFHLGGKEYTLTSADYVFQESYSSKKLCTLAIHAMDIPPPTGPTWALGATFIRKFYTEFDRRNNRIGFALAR
In words: Tested in vitro for its ability to inhibit the human plasma renin. It is filed as cell-free. The method, boiled down:
as §2

For data set [22], the species on record is Homo sapiens. As to conditions: Liver, Microsome.
Data set [23] has as its target Renin (Canis familiaris). In words: Tested in vitro for its ability to inhibit the dog plasma renin.
The target of data set [24] is Renin (Mustela putorius furo). In words: Tested in vitro for its ability to inhibit the ferret plasma renin.
Data set [25] can be described thus: Oral bioavailability in rat. As to conditions: in vivo, intraduodenal, 10 mg/kg.
For data set [26], the target named is Renin (Canis familiaris). Kind of data set: Tested in vitro for its ability to inhibit the dog plasma renin. The source holds these as a separate data set.
Data set [27] concerns the target Renin (Mustela putorius furo). In words: Tested in vitro for its ability to inhibit the ferret plasma renin. This is another data set of the same source.
The target in data set [28] is T1, Renin. The data set is described as §1. The class given is functional, cell-free. In outline: as §2
Data set [29] has as its target Renin (Canis familiaris). Kind of data set: Tested in vitro for its ability to inhibit the dog plasma renin. This is another data set of the same source.
The target of data set [30] is Renin (Mustela putorius furo). In words: Tested in vitro for its ability to inhibit the ferret plasma renin. This is another data set of the same source.

Turning to `CCCC[C@H](N[C@@H](Cc1ccccc1)C(=O)N1CCC(OCOC)CC1)C(=O)N[C@@H](CC1CCCCC1)[C@@H](O)C[C@H](C(=O)NCCN1CCOCC1)C(C)C`, the area under the curve (AUC) was 1870 ng·h/mL in data set [1]; 1220 ng·h/mL in data set [2]; 242 ng·h/mL in data set [3]; 9750 ng·h/mL in data set [4]; 6530 ng·h/mL in data set [5]; 1260 ng·h/mL in [6]. For the same compound, the bioavailability in data set [7] came out at 50%; in [8], 52%; in [11] it was 51%. For the same compound, the Arterial pressure in data set [9] amounted to 6449 % mmHg min; in data set [10], 2849 % mmHg min. Moreover, the highest concentration (Cmax) is 6500 ng/mL in [12]; 910 ng/mL in data set [13]; 7000 ng/mL in data set [14]; 2840 ng/mL in data set [15]; 680 ng/mL in data set [16]; 1830 ng/mL in [19]. For the same compound, the pH-dependent lipophilicity (logD) in data set [17] and in [18] was above 5 throughout. Moreover, the IC50 in [20] came to 3800 nM; in [21], 3.9 nM; in data set [23] it was 14 nM; in [24] it was 170 nM. Also, the Rate (nM min-1 (nM of cytochrome P450)-1) in data set [22] was found to be 3.71.
In the case of `CCCC[C@H](N[C@@H](Cc1ccccc1)C(=O)N1CCC(OCOC)CC1)C(=O)N[C@@H](CC1CCCCC1)[C@@H](O)C[C@H](C(=O)NCC(C)(C)N1CCOCC1)C(C)C`, the AUC was 2630 ng·h/mL in [1]; 763 ng·h/mL in [2]; 215 ng·h/mL in data set [3]; 16600 ng·h/mL in [4]; 6970 ng·h/mL in data set [5]; 1840 ng·h/mL in data set [6]. The bioavailability is 37% in [8], 63% in [11] and 35% in data set [25]. Besides, the Arterial pressure in data set [9] came out at 8525 % mmHg min; in [10] it was 7589 % mmHg min. The Cmax in [12] worked out at 11500 ng/mL; in data set [13], 600 ng/mL; in [14] it was 7560 ng/mL; in data set [15] it was 2980 ng/mL; in [16], 340 ng/mL; in [19], 1600 ng/mL. Besides, the pH-dependent lipophilicity (logD) in data set [17] and in data set [18] was above 5 throughout. Besides, the 50% inhibitory concentration (IC50) in data set [20] was 2100 nM; in data set [21], 9.1 nM; in [26] it was 14 nM; in [27], 120 nM. In data set [22], the Rate (nM min-1 (nM of cytochrome P450)-1) turned out to be 4.32.
Turning to `CCCC[C@H](N[C@@H](Cc1ccccc1)C(=O)N1CCC(OCOC)CC1)C(=O)N[C@@H](CC1CCCCC1)[C@@H](O)C[C@H](C(=O)NCCC[N+]1([O-])CCOCC1)C(C)C`, the AUC was 668 ng·h/mL in data set [1]; 140 ng·h/mL in data set [2]; 212 ng·h/mL in data set [3]; 1350 ng·h/mL in data set [4]; 1430 ng·h/mL in data set [5]; above 732 ng·h/mL in data set [6]. The bioavailability in data set [8] was below 19%; in data set [11], 20%; in [25] it was 6%. In addition, the Arterial pressure is reported as 6881 % mmHg min in data set [9] and 3707 % mmHg min in data set [10]. For the same compound, the Cmax in data set [12] is 1180 ng/mL; in data set [13], 140 ng/mL; in data set [14], above 5530 ng/mL; in data set [15] it was 1830 ng/mL; in [16], 1130 ng/mL; in data set [19], 420 ng/mL. For the same compound, the pH-dependent lipophilicity (logD) in [17] and in data set [18] was 3.6 each time. Also, the IC50 in data set [28] worked out at 6400 nM; in data set [21], 4.3 nM; in [29], 19 nM; in [30], 420 nM.
